Results taken from ChEMBL document CHEMBL1139252, “Inhibition of purple acid phosphatase with alpha-alkoxynaphthylmethylphosphonic acids” (Bioorg Med Chem Lett, 2009).
Calls of active or inactive are those of the source. No cut-off for these calls is given here.

Key:
Sus scrofa [1] = species on record: Sus scrofa; assay: Activity of pig PAP at pH 4.9
[2] = biological target: T1, Fe(3+)-Zn(2+) purple acid phosphatase (Phaseolus vulgaris) (UniProt P80366); assay: Inhibition of red kidney bean PAP at pH 6.2
T1 sequence (whole entry): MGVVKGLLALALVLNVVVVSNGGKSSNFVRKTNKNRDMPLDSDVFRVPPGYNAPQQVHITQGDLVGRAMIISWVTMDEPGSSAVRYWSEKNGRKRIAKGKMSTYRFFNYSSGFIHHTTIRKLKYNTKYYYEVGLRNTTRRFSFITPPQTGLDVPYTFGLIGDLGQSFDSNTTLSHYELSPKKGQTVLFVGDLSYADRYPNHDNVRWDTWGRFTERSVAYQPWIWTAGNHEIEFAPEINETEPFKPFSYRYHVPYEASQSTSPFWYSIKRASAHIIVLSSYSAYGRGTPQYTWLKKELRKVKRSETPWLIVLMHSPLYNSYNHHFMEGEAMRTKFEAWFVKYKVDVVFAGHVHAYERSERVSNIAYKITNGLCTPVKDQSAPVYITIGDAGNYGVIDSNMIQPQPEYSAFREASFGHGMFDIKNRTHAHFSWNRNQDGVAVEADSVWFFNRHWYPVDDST
In short: (§1)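 Each enzyme was run at its own pH optimum: red kidney bean PAP at pH 6.2 and pig PAP at pH 4.9. IC50 values were determined experimentally. Separate inhibition constants were derived for binding to the free enzyme and to the enzyme–substrate complex.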

Sus scrofa [3] = species on record: Sus scrofa; assay: Inhibition of pig PAP at pH 4.9; in short: as §1
Homo sapiens = species on record: Homo sapiens; assay: Inhibition of human PAP

Structure (SMILES) | Km (Sus scrofa [1]) [µM] | Kic [2] [mM] | Kiuc [2] [mM] | logIC50 [2] | Kic (Sus scrofa [3]) [mM] | Kiuc (Sus scrofa [3]) [mM] | logIC50 (Sus scrofa [3]) | Activity (Homo sapiens)
CCCCCCCCOC(c1cccc2ccccc12)P(=O)(O)O (racemic) | 1500 | 0.05 | 0.129 | -1 | 0.023 | 0.044 | -1.5 | 
O=P(O)(O)Cc1cccc2ccccc12 |  |  |  | > 0.845 |  |  |  | 
CCCCCCCCCCOC(c1cccc2ccccc12)P(=O)(O)O (racemic) | 1130 | 0.004 | 0.03 | -2.1 | 0.017 | 0.02 | -1.7 | 
O=P(O)(O)C(O)c1cccc2ccccc12 (configuration not stated) |  |  |  | 0.7 |  |  |  | inactive
CCCCCCOC(c1cccc2ccccc12)P(=O)(O)O (racemic) | 2650 | 1.47 | 1.43 | 0 |  |  | -0.37 | 
